31 molecules from ChEMBL document CHEMBL1149381, “New arylthioindoles: potent inhibitors of tubulin polymerization. 2. Structure-activity relationships and molecular modeling studies” (J Med Chem, 2006) can be followed below.

Usually IC50 stands for the midpoint of a concentration-inhibition curve. A lower IC50 goes with greater potency. One may read the inhibition as the drop in the measured response relative to a control, in per cent. A low value points to a weak effect.

Test [1] has as its target Tubulin. Kind of test: Inhibition of tubulin polymerization. The class given is functional, Homo sapiens. The method in brief:
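Tubulin 10 µM in 0.8 M monosodium glutamate (pH 6.6), preincubated 15 min at 30 °C with varying drug, chilled on ice, then GTP added to 0.4 mM. Turbidity followed at 350 nm for 20 min at 30 °C. Extent of assembly measured and IC50 derived.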

Test [2] has as its system MCF7. As to the kind of experiment: Inhibition of growth of MCF7 cells. Type of test: functional, cell-based. The note with it: Homo sapiens.
In test [3] the target is Tubulin (Homo sapiens) (UniProt P68371+Q9H4B7+P0DPH7+P68366+Q13509+Q71U36+P04350+Q3ZCM7+P07437+P68363+Q9BQE3+Q6PEY2+Q13885+Q9BVA1+Q9BUF5). Kind of test: Displacement of [3H]colchicine from tubulin. The class given is protein-complex assay. The note with it: concentration not given here. The method in brief: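 [3H]Colchicine 5.0 µM with 1.0 µM tubulin and 5.0 µM inhibitor, incubated 10 min at 37 °C. Result given as % inhibition of colchicine binding.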

Test [4] deals with SCLC. As to the kind of experiment: Inhibition of growth of SCLC cells. The class given is functional, cell-based. The note with it: Homo sapiens.
For test [5], the target named is Heat shock protein HSP 90-alpha (Homo sapiens) (UniProt P07900). Kind of test: Binding affinity to Hsp90-alpha by fluorescent polarization assay. A digest of the protocol: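 Fluorescence polarization competition with recombinant Hsp90α (30 nM) and GM-BODIPY (fluorescent geldanamycin, 5 nM) in 20 mM K-HEPES pH 7.3, 50 mM KCl, 5 mM MgCl2, 20 mM Na2MoO4, 0.01% NP40, 0.1 mg/mL bovine gamma globulin, 2 mM DTT. Shaken 24 h at 4 °C, mP read. EC50 = competitor concentration displacing 50% of probe.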

Calls of active or inactive are those of the source. No cut-off for these calls is given here. Bounds are passed on as bounds.

For `CCCCOC(=O)c1[nH]c2ccccc2c1Sc1ccccc1`, the IC50 is greater than 40000 nM in test [1] and greater than 2500 nM in test [2].

As for `COC(=O)c1[nH]c2ccc([N+](=O)[O-])cc2c1Sc1cc(OC)c(OC)c(OC)c1`, the figures for the half-maximal inhibitory concentration (IC50) in test [1] and in test [2] were 4500 nM and 120 nM, respectively. The same molecule displayed an inhibition in test [3] of 32%.

Regarding `COC(=O)c1[nH]c2ccc(OC)cc2c1S(=O)(=O)c1ccccc1`, the values for the IC50 in test [1] and in test [2] were greater than 40000 nM and greater than 2500 nM, respectively.

As to `CCOC(=O)c1[nH]c2ccccc2c1Sc1ccc(OC)cc1`, the figures for the IC50 in test [1], in test [2] and in test [4] were greater than 40000 nM, greater than 2500 nM and greater than 10000 nM, respectively.

On to `COC(=O)c1[nH]c2cccc(OC)c2c1Sc1ccccc1`, for which the IC50 was greater than 40000 nM in test [1] and greater than 2500 nM in test [2].

As for `COC(=O)c1[nH]c2ccc(Cl)cc2c1Sc1ccccc1OC`, the values for the IC50 in test [1], in test [2] and in test [4] were 4200 nM, 1300 nM and 7000 nM, respectively. In test [3], the inhibition was 34%.

On to `CCOC(=O)c1[nH]c2cc(OC)c(OC)cc2c1Sc1ccccc1`, for which the IC50 is 14000 nM in test [1] and greater than 2500 nM in test [2].

On to `COC(=O)c1[nH]c2ccc(Cl)cc2c1Sc1cc(OC)cc(OC)c1`, for which the IC50 was 2200 nM in test [1], 34 nM in test [2] and 18 nM in test [4]. This molecule also yielded an inhibition in test [3] of 82%.

Consider `CCOC(=O)c1[nH]c2cc(OC)c(OC)cc2c1S(=O)(=O)c1ccccc1`, for which the IC50 in test [1] is greater than 40000 nM; in test [2], greater than 2500 nM.

For `COC(=O)c1[nH]c2cc(OC)ccc2c1Sc1ccccc1`, the half-maximal inhibitory concentration (IC50) in test [1] is greater than 40000 nM; in test [2] it was greater than 2500 nM.

For `COC(=O)c1[nH]c2ccc(Cl)cc2c1Sc1cccc(OC)c1`, the IC50 is 1800 nM in test [1], 330 nM in test [2] and 3200 nM in test [4]. In addition, in test [3], the inhibition is 53%.

With `CC(C)CCOC(=O)c1[nH]c2ccccc2c1Sc1ccccc1`, the IC50 in test [1] is greater than 40000 nM; in test [2], greater than 2500 nM.

Regarding `CCOC(=O)c1[nH]c2ccccc2c1Sc1cc(OC)c(OC)c(OC)c1`, in test [3], the inhibition turned out to be 51%.

`COC(=O)c1[nH]c2cc(OC)c(OC)cc2c1Sc1cc(OC)c(OC)c(OC)c1`: the IC50 is greater than 40000 nM in test [1] and 1600 nM in test [2].

As to `COC(=O)c1[nH]c2ccc(Cl)cc2c1S(=O)(=O)c1cccc(OC)c1`, the IC50 in test [1] was 31000 nM; in test [2], greater than 2500 nM; in test [4], greater than 10000 nM.

`CC(C)OC(=O)c1[nH]c2ccccc2c1Sc1ccccc1`: the results for the IC50 in test [1] and in test [2] were 18000 nM and greater than 2500 nM, respectively.

As for `CCOC(=O)c1[nH]c2ccc(OC)cc2c1Sc1cccc(OC)c1`, the IC50 came to 3100 nM in test [1], 280 nM in test [2] and 584 nM in test [4]. Also, in test [3], the inhibition came out at 39%.

In the case of `CCOC(=O)c1[nH]c2ccc(OC)cc2c1Sc1cc(OC)c(OC)c(OC)c1`, the half-inhibitory concentration (IC50) in test [1] was determined as 2400 nM; in test [2] it was 46 nM. This molecule also gave an inhibition in test [3] of 71%.

For `CCCOC(=O)c1[nH]c2ccccc2c1Sc1ccccc1`, the values for the half-inhibitory concentration (IC50) in test [1] and in test [2] were greater than 40000 nM and greater than 2500 nM, respectively.

On to `CCOC(=O)c1[nH]c2ccccc2c1Sc1cccc(OC)c1`, for which the IC50 amounted to 2900 nM in test [1], 150 nM in test [2] and 585 nM in test [4]. In test [3], this molecule returned an inhibition of 48%.

`COC(=O)c1[nH]c2ccc(Cl)cc2c1Sc1cc(OC)c(OC)c(OC)c1` came in with an inhibition in test [3] of 57%. In addition, the outcome in test [5] was inactive.

In the case of `CCOC(=O)c1[nH]c2cc(OC)c(OC)cc2c1Sc1cc(OC)c(OC)c(OC)c1`, the 50% inhibitory concentration (IC50) turned out to be 22000 nM in test [1] and 1000 nM in test [2].

On to `CCC(C)OC(=O)c1[nH]c2ccccc2c1Sc1ccccc1` (centres undefined), for which the IC50 in test [1] is greater than 40000 nM; in test [2], greater than 2500 nM.

In the case of `COC(=O)c1[nH]c2ccc(Cl)cc2c1S(=O)(=O)c1ccc(OC)cc1`, the half-inhibitory concentration (IC50) was greater than 40000 nM in test [1] and greater than 2500 nM in test [2].

On to `CC(C)(C)OC(=O)c1[nH]c2ccccc2c1Sc1ccccc1`, for which the concentration for half-maximal inhibition (IC50) in test [1] was greater than 40000 nM; in test [2] it was greater than 2500 nM.

On to `COC(=O)c1[nH]c2ccc(Cl)cc2c1S(=O)(=O)c1ccccc1OC`, for which the IC50 in test [1] is greater than 40000 nM; in test [2], greater than 2500 nM.

Turning to `CCOC(=O)c1[nH]c2ccc(OC)cc2c1Sc1ccccc1OC`, the IC50 turned out to be 16000 nM in test [1], 350 nM in test [2] and 2200 nM in test [4].

For `O=C(OCc1ccccc1)c1[nH]c2ccccc2c1Sc1ccccc1`, the IC50 was greater than 40000 nM in test [1] and greater than 2500 nM in test [2].

Take `CCOC(=O)c1[nH]c2ccccc2c1Sc1ccccc1OC`: the values for the half-maximal inhibitory concentration (IC50) in test [1] and in test [2] were 12000 nM and greater than 2500 nM, respectively.

On to `CCOC(=O)c1[nH]c2ccc(Cl)cc2c1Sc1cc(OC)c(OC)c(OC)c1`, for which the IC50 in test [1] came to 2200 nM; in test [2], 110 nM; in test [4], 93 nM. Further, the inhibition in test [3] was found to be 53%.

As to `CCOC(=O)c1[nH]c2ccc(OC)cc2c1Sc1ccc(OC)cc1`, the results for the IC50 in test [1], in test [2] and in test [4] were greater than 40000 nM, greater than 2500 nM and greater than 10000 nM, respectively.
